# Results gathered from unrelated publications.
# Each line is one published result; the experiments were not run side by side.
# Target: MAP/microtubule affinity-regulating kinase 4 (MARK4, Homo sapiens, UniProt Q96L34)
# Sequence (Q96L34 1-752, as in one of the studies): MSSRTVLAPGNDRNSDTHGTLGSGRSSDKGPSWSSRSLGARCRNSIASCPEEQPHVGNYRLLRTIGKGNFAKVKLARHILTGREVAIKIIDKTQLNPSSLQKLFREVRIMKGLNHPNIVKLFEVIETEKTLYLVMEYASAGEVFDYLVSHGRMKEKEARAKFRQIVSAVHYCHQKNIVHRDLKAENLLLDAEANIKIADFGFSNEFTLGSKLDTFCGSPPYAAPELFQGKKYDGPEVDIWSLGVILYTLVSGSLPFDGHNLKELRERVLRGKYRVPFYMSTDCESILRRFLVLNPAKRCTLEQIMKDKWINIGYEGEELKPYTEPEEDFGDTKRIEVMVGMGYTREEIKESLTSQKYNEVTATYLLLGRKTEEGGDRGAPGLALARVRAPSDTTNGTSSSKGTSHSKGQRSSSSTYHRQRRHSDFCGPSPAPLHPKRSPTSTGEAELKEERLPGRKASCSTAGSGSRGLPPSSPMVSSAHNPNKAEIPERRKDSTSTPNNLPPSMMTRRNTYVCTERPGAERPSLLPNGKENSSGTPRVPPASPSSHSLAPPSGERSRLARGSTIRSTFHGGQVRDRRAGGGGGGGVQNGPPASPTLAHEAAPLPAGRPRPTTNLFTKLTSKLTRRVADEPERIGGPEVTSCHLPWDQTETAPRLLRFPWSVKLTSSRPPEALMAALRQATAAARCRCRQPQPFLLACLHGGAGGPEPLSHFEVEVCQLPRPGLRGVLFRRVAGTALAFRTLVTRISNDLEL
SMILES,effect on,technique,tested at,remaining binding [%]
CNCc1ccccc1-c1csc([C@@H](C)Nc2nc(C)nc3cc(OC)c(OC)cc23)c1,cell-free assay,competition with immobilised ligand,1 µM,100
c1cncc(-c2cccc(Nc3nccc(NC4CCCCC4)n3)c2)c1,binding,competition with immobilised ligand,10 µM,80
CC(C)CC(=O)N1CCc2nc(-c3ccc(Br)cc3)nc(N(C)Cc3ccccc3)c2C1,cell-free assay,competition with immobilised ligand,0.1 µM,100
COc1cnc(Nc2cccc(S(N)(=O)=O)c2)nc1N1CCN(c2ccccc2)C(=O)C1,binding,competition with immobilised ligand,1 µM,100
CN(C)c1nccc(-c2cnn3ncccc23)n1,binding,,1 µM,100
O=C(c1ccc(Nc2ncc(Cl)c(-c3cc4ccccc4s3)n2)cc1)N1CCC(N2CCCC2)CC1,binding,competition with immobilised ligand,1 µM,28
c1cnn2ncc(-c3ccnc(N4CCC45COC5)n3)c2c1,binding,,1 µM,84
O=C(c1ccc(Nc2nccc(-c3cc4ccccc4s3)n2)cc1)N1CCC(N2CCCC2)CC1,binding,competition with immobilised ligand,1 µM,84
Nc1c(C(=O)NCc2ccc(C(=O)NCCCC3CCCCC3)cc2)cnn1-c1ccccc1,cell-free assay,competition with immobilised ligand,0.1 µM,76
Nc1ncc2c(n1)-c1c([nH]c3ccc(C#CC4CC4)cc13)CCCC2,binding,competition with immobilised ligand,1 µM,100
O=C(c1ccc(Nc2ncc(Cl)c(-c3ccc(Cl)s3)n2)cc1)N1CCC(N2CCCC2)CC1,binding,competition with immobilised ligand,1 µM,23
COc1ccc2c(O[C@@H]3C[C@H]4C(=O)N[C@]5(C(=O)O)CC5/C=C\CCCCC[C@H](NC(=O)OC5CCCC5)C(=O)N4C3)cc(-c3csc(NC(=O)C(C)C)n3)nc2c1C (some centres unmarked),cell-free assay,competition with immobilised ligand,1 µM,99
CN(CCCC(F)(F)F)c1nccc(-c2cnn3ncccc23)n1,binding,,1 µM,90
COc1cnc(Nc2cccc(S(N)(=O)=O)c2)nc1N1CCN(c2ccccc2)CC1,binding,competition with immobilised ligand,1 µM,86
N[C@H]1CCN(c2nccc(-c3cnn4ncccc34)n2)C1,binding,,1 µM,100
O=C(Nc1c[nH]nc1C(=O)NC1CCNCC1)c1cc(F)cc(F)c1,binding,competition with immobilised ligand,1 µM,100
O=C(O)c1cc(-c2ccc(C3CCNCC3)cc2)c2ccc(-c3ccc(C(F)(F)F)cc3)cc2c1,cell-free assay,competition with immobilised ligand,1 µM,100
C[C@@H]1CCN(c2nccc(-c3cnn4ncccc34)n2)C1,binding,,1 µM,100
O=C1CCc2cc(Nc3cc(OC4CCOCC4)c([N+](=O)[O-])cc3Cl)ccc2N1,cell-free assay,competition with immobilised ligand,1 µM,100
CN(C)c1nccc(-c2cnc3ncccn23)n1,binding,,1 µM,93
